≈ marks a conversion by molar mass, not a printed value.
Test system: HT-29
Experiment: Cytotoxicity against human HT29 cells by MTT assay
Assay type: functional
Settings: read-out: ED50 (the source's name)
Method in brief: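 HT-29 human colon adenocarcinoma cells; viability read by MTT assay, following a previously described procedure.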

With C=C(CC[C@@H](C)[C@H]1CC[C@H]2[C@@H]3C=CC4=C[C@@H]5OC[C@@]4(C[C@@H]5O)[C@H]3CC[C@]12C)C(C)C as the compound, how does the EC50 read?
Its EC50 is over 10 µg/mL.

Which EC50 does the source give for C[C@H]1CCC[C@@]2(C)C[C@H]3OO[C@@]12C=C3C(C)(C)O here?
Its EC50 is over 10 µg/mL.

With C=C(C)[C@@]1(OO)CC[C@]2(C)[C@H]3CC[C@@H](C)[C@H]3[C@@H]21 as the compound, how does the EC50 read?
The EC50 was 0.5 µg/mL (≈ 2.12 µM).

How did the EC50 turn out when C=C(CC[C@@H](C)[C@H]1CC[C@H]2[C@@H]3C=CC4=CC=CC[C@]4(CO)[C@H]3CC[C@]12C)C(C)C was run?
The EC50 was over 10 µg/mL.

C[C@H]1CCC[C@@]2(C)C[C@H]3OO[C@@]12C=C3C(C)(C)OO was tested. Which EC50 did it give?
The EC50 was 0.4 µg/mL (≈ 1.49 µM).

Which EC50 does the source give for C=C(C)[C@@]1(O)CC[C@]2(C)[C@H]3CC[C@@H](C)[C@H]3[C@@H]21 here?
Its EC50 is over 10 µg/mL.

For C=C(C)[C@H]1[C@@H]2[C@H](C)CC[C@@H]2[C@@]2(C)CC[C@@H]12, which EC50 is on record?
The EC50 was 3.2 µg/mL (≈ 15.7 µM).

Which EC50 does the source give for C=C(CC[C@@H](C)[C@H]1CC[C@H]2[C@@H]3C[C@H]4OC[C@@]5(CC[C@H](O)C[C@]45O)[C@H]3CC[C@]12C)C(C)C here?
Its EC50 is over 10 µg/mL.

How did the EC50 turn out when C[C@@H]1CC[C@@H](C(C)(C)O)C[C@]2(C)C1=C[C@H]1O[C@H]12 (relative stereo) was run?
The EC50 was over 10 µg/mL.

Test system: P388
Experiment: Cytotoxicity against mouse P388 cells by MTT assay
Assay type: functional
Settings: read-out: ED50 (the source's name)
Method in brief: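 P-388 mouse lymphocytic leukemia cells; viability read by MTT assay, following a previously described procedure.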

C=C(CC[C@@H](C)[C@H]1CC[C@H]2[C@@H]3C=CC4=C[C@@H]5OC[C@@]4(C[C@@H]5O)[C@H]3CC[C@]12C)C(C)C was tested. Which EC50 did it give?
The EC50 was over 10 µg/mL.

For C[C@H]1CCC[C@@]2(C)C[C@H]3OO[C@@]12C=C3C(C)(C)O, which EC50 is on record?
Its EC50 is over 10 µg/mL.

With C=C(C)[C@@]1(OO)CC[C@]2(C)[C@H]3CC[C@@H](C)[C@H]3[C@@H]21 as the compound, how does the EC50 read?
Its EC50 is 0.3 µg/mL (≈ 1.27 µM).

With C=C(CC[C@@H](C)[C@H]1CC[C@H]2[C@@H]3C=CC4=CC=CC[C@]4(CO)[C@H]3CC[C@]12C)C(C)C as the compound, how does the EC50 read?
The EC50 was over 10 µg/mL.

How did the EC50 turn out when C[C@H]1CCC[C@@]2(C)C[C@H]3OO[C@@]12C=C3C(C)(C)OO was run?
Its EC50 is 0.2 µg/mL (≈ 0.745 µM).

For C=C(C)[C@@]1(O)CC[C@]2(C)[C@H]3CC[C@@H](C)[C@H]3[C@@H]21, which EC50 is on record?
Its EC50 is over 10 µg/mL.

For C=C(C)[C@H]1[C@@H]2[C@H](C)CC[C@@H]2[C@@]2(C)CC[C@@H]12, which EC50 is on record?
Its EC50 is 2.8 µg/mL (≈ 13.7 µM).

With C=C(CC[C@@H](C)[C@H]1CC[C@H]2[C@@H]3C[C@H]4OC[C@@]5(CC[C@H](O)C[C@]45O)[C@H]3CC[C@]12C)C(C)C as the compound, how does the EC50 read?
Its EC50 is over 10 µg/mL.

C[C@@H]1CC[C@@H](C(C)(C)O)C[C@]2(C)C1=C[C@H]1O[C@H]12 (relative stereo) was tested. Which EC50 did it give?
Its EC50 is over 10 µg/mL.

Reference: ChEMBL document CHEMBL1141292, “Sesquiterpenoids and artificial 19-oxygenated steroids from the formosan soft coral Nephthea erecta” (2007)
